HTR1A agonist – agonists of human 5-HT1a serotonin receptor. P08908. CHO 5-HT1a Ga15 NFAT-bla reporter, FRET ratio; 0% basal, 100% maximal reference agonist. activation, % at 10 µM. actives 0.56% (n = 65,000);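 active means activation above the screen-wide mean activation plus 3 SD, cut at about 19% in these data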;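 further: 0% = DMSO wells and 100% = 5-CT at EC100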
Target sequence (P08908 whole entry, looked up): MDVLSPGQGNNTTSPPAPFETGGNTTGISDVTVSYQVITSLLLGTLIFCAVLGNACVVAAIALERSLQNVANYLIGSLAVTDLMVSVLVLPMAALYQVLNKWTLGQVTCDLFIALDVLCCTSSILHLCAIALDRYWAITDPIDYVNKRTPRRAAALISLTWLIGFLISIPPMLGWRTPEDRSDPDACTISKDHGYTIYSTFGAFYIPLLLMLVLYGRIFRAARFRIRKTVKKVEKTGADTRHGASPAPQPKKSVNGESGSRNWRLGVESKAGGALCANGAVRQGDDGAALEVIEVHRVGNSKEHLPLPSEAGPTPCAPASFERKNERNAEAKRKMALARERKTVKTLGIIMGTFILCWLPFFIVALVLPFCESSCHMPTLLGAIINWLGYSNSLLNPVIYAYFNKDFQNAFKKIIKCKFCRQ
S1P3 agonist – agonists of human S1P3 receptor. S1P3 NFAT-BLA reporter cells, agonism, FRET ratio; relative to 1 µM S1P, basal subtracted. Q99500. AID 373. actives 0.1% (n = 60,000). activation, % at 4.5 µM;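 active means activation above the screen-wide mean plus 3 SD, cut at about 4.5% in these data, passing the limit was not always enough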
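Assay system: stable CHO line with human S1P3, Gα16, NFAT-BLA reporter; Detection: FRET β-lactamase substrate fluorescence, excitation 405 nm, 460/535 nm emission ratio, background-subtracted; Read-out: percent activation versus median 1 µM S1P response, basal-subtracted, per plate; Incubation: cells plated overnight, compound 4 h 37 °C, substrate 2 h RT.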
S1P1 ag pot – S1P1 (human) agonism or agonism potentiation; S1P1 CRE-bla cells, forskolin, beta-lactamase FRET, potentiator mode; S1P1 agonist co-added at EC20, 2 nM; 100% = saturating reference agonist, 0% = basal; activation, % at 9.5 µM; AID 449; actives 0.57% (n = 56,000); P21453;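 active means activation above a cutoff set at the mean activation of all tested compounds plus 3 SD, cut at about 54% in these data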;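 further: forskolin at 4 µM as EC80 and the EC20 agonist is SEW2871; 100% = SEW2871 at its EC100 plus forskolin at EC80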
5HT1E ag – 5-HT1E (human) receptor agonism; CHO 5-HT1E Ga15 NFAT-bla reporter, FRET; 0% DMSO wells, 100% control agonist wells; activation, % at 6 µM; actives 0.69% (n = 65,000);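 active means activation above a set limit, the screen-wide mean activation plus 3 SD, cut at about 8.5% in these data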;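 further: 100% = positive control agonist at 1 µM giving full maximal response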
HTR1E antagonist – blocks the human 5-HT1E serotonin receptor. P28566. CHO 5-HT1E Ga15 NFAT-bla reporter, FRET, antagonist. inhibition, % at 6 µM. actives 0.99% (n = 65,000). AID 571;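 active means inhibition above a set limit, the mean inhibition across every tested compound plus 3 SD, cut at about 29% in these data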;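 further: signal is the 460 over 535 nm emission ratio of beta-lactamase substrate; 0% = agonist plus DMSO wells and 100% = wells without agonist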
5-HT1A blocker – blocks the human serotonin 5-HT1a receptor. P08908. CHO 5-HT1a Ga15 NFAT-bla reporter, antagonist mode. inhibition, % at 10 µM. actives 0.68% (n = 62,000);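 active means inhibition above the mean of all tested compounds plus 3 SD, cut at about 43% in these data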;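 further: receptor stimulated by 5-CT agonist at 100 nM near EC80; beta-lactamase reporter measured by ratiometric fluorescence of a cleavable substrate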
An asterisk follows results filed as active; x = no result given. An excerpt weighted towards active compounds, which were near 3% of everything screened.

SMILES | HTR1A agonist | S1P3 agonist | S1P1 ag pot | 5HT1E ag | HTR1E antagonist | 5-HT1A blocker
Cc1ccc(-n2c(=O)[nH]cc(C(=O)Nc3ccc4c(c3)OCO4)c2=O)cc1C | 0 | -1 | -3 | 1 | -13 | -2
CCCCSc1nc(C)c(C(C)=O)cc1C#N | 0 | -1 | -27 | -1 | 23 | -9
O=C(NCCc1ccc(Cl)cc1)c1ncn[nH]1 | -1 | 0 | -11 | 10* | 6 | -4
Cc1ccc(C(=O)Nc2nc3ccccc3c(=O)s2)cc1 | -2 | 1 | -11 | 0 | -5 | 67*
Cc1c(C(=O)OCC2CCCO2)[nH]c2c1C(=O)CC(c1ccco1)C2 (centres undefined) | -5 | 0 | 2 | -1 | 9 | 15
CC1CCCCN1C(=O)CSc1nnc(-c2c[nH]c3ccccc23)o1 (centres undefined) | 4 | 0 | 48 | 23* | -3 | -14
COc1ccc(-n2c(SCC(=O)N3CCN(c4ccccc4)CC3)nc3c(c2=O)SCC3)cc1 | 2 | -1 | 10 | 1 | -14 | -15
COc1cc2c(cc1OC)CN(S(=O)(=O)c1ccc3c(c1)OCCO3)CC2 | 0 | 0 | 10 | 1 | -1 | -6
COc1cc(-c2nn3c(-c4cccnc4)nnc3s2)cc(OC)c1OC | -1 | 0 | -8 | 0 | 19 | x
Cc1nc(NCc2ccco2)c2c3c(sc2n1)CCC3 | -2 | -2 | -21 | 0 | 14 | 54*
CCOC(=O)CCS(=O)(=O)c1nc(-c2ccccc2)cc(C(F)(F)F)n1 | 0 | -1 | x | 1 | 54* | 86*
Clc1ccc(OCc2nc(-c3ccncc3)no2)c(Br)c1 | 0 | 0 | 72* | 0 | 4 | -9
N#C/C(C(=O)N1CCOCC1)=C1/SC=C(c2ccccc2)N1c1ccccc1 | 0 | -1 | 8 | 0 | -16 | 7
CCc1ccc(NC(=O)N(C2CCC(C)CC2)C2CCN(C(C)=O)CC2)cc1 (centres undefined) | -2 | 0 | -6 | 0 | -6 | -2
O=C(Cn1ccsc1=NC(=O)c1ccco1)c1ccccc1 | -3 | 2 | -12 | 1 | -7 | -3
CC1c2[nH]c3ccccc3c2CCN1C(=O)Nc1ccccc1 (centres undefined) | -3 | 0 | 15 | 1 | 5 | 30
O=S(=O)(c1cccs1)N1CCN(CC(O)COc2cc(Cl)ccc2Cl)CC1 (centres undefined) | -1 | -1 | 66* | 0 | 8 | -4
O=C(CCCN1CCC(c2ccccc2)C1)c1ccc2c(c1)OCCO2 (centres undefined) | 6 | 0 | -10 | 8 | -1 | 82*
COC(=O)CSc1nc(-c2ccccc2)cc(-c2ccco2)c1C#N | -2 | 1 | -36 | 0 | 8 | 7
Cn1c(-c2c(N)n(C3CCCC3)c3nc4ccccc4nc23)nc2ccccc21 | 5 | -2 | 71* | 0 | 77* | 77*
O=C(NCCN1CCN(Cc2ccccc2)CC1)C1c2ccccc2C(=O)N2CCc3ccccc3C12 (centres undefined) | -1 | -1 | 13 | 2 | 10 | 59*
CC(C)c1ccc2oc(-c3cc(N)ccc3O)nc2c1 | -8 | -1 | 64* | 2 | -2 | 28
Cc1cc(C(=O)CSc2nnnn2C)c(C)n1-c1cccc(F)c1 | -1 | 3 | 93* | 0 | -3 | -13
CCCn1c(=O)c2ccccc2n2c(SCc3c(C(=O)OCC)oc4ccccc34)nnc12 | -2 | 13* | -48 | 0 | 1 | 24
O=C(CSc1nnc(Cc2cccs2)n1Cc1ccco1)Nc1cc(Cl)cc(Cl)c1 | 3 | 0 | 7 | 1 | -6 | 46*
Cc1cc(C(=O)NC(C)C)on1 | -1 | 1 | -1 | 0 | 8 | -13
COc1ccccc1OCC(O)Cn1c(=N)n(CCN2CCCCC2)c2ccccc21 (centres undefined) | 0 | x | x | -1 | 6 | 71*
O=C(O)C1CCCN1S(=O)(=O)c1ccc(Cl)c(Cl)c1 (centres undefined) | -1 | -1 | x | 44* | -1 | 10

Assay outcomes (PubChem)
